Source: PubChem
In the library only some 2.7% were active in any assay of this set; here they are far more common.
Env fusion inh – blocks HIV Env-driven cell-cell fusion | HeLa-JRFL Env/CEM21 cell fusion, luciferase | inhibition, % at 12.3 µM | hit rate 1.1% among 360,000;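 active = mean replicate inhibition score of at least 50 and every replicate individually at or above 50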
S100A4 MyoIIA – S100A4-myosin IIA interaction inhibition | P26447 | S100A4/TAMRA-MyoIIA peptide fluorescence polarization | inhibition, % at 10.7 µM | hit rate 0.14% among 360,000 | AID 652163;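 active = mean inhibition of at least 70% across replicates, with every replicate also reaching that level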
Target sequence (P26447 whole entry, looked up): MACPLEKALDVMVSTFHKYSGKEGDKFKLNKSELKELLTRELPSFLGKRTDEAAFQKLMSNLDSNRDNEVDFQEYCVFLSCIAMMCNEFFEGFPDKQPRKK
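Assay system: human S100A4 monomer with TAMRA-labelled myosin IIA peptide / Buffer or medium: Calcium-containing HEPES buffer, pH 7.2 / Reagent: TAMRA-labelled myosin IIA heavy-chain peptide probe, 5 nM / Compound: one dose per compound / Timing: polarization read 5 min after assay mix addition, stable 5–60 min / Benchmarks: neutral control DMSO, positive control TFP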
F508del corr – correctors of CFTR F508del function in bronchial epithelial cells | CFBE cells, YFP halide quenching; stimulated with forskolin plus potentiator P3; % fluorescence drop versus neutral controls | activity (quench increase), % at 7.58 µM | AID 720511 | hit rate 0.36% among 350,000;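 active = mean added fluorescence quench of at least 8% versus neutral control, with both replicates also reaching 8%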;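 also: cells transiently co-express mutant CFTR-F508del with the halide-sensitive YFP; corrector assay measuring rescue of mutant channel to the surface after 24 h compound exposure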
E-sel inducer – E-selectin induction on HUVECs. AID 686992. hit rate 0.37% among 260,000. HUVEC E-selectin immunofluorescence imaging; normalized: neutral wells 0, TNF-alpha wells 100. activation, % at 7.58 µM. P16581;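 active = mean E-selectin-positive cell signal at least 10% of the positive control, reached in at least 60% of replicates, without over 20% cell loss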
Target sequence (P16581 whole entry, looked up): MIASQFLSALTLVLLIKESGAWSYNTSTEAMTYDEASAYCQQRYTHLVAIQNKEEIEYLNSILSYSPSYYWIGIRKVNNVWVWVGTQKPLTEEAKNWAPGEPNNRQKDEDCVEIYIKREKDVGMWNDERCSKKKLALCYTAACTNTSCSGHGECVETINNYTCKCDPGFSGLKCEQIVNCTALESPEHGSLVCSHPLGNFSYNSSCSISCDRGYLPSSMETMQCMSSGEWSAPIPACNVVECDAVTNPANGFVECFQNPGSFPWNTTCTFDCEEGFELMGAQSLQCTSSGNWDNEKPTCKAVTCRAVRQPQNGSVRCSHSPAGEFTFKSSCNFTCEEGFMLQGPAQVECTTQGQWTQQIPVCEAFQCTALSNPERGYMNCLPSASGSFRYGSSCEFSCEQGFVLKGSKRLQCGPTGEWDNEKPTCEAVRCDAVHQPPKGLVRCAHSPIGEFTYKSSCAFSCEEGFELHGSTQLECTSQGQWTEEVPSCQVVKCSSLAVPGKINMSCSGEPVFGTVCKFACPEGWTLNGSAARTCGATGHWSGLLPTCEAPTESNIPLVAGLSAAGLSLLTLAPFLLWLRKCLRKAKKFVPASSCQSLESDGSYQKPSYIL
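assay system = HUVEC, human umbilical vein endothelial cells | input = 3,000 HUVEC seeded per well | medium = EGM-2 growth medium on 0.1% gelatin-coated wells | dosing = one compound dose added by pin transfer | signal = immunofluorescence imaging | read-out basis = % PE-positive cells | control set = TNF-alpha, DMSO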
FGF22 binding – shifts melting point of recombinant human FGF22. activity (Tm shift, normalised), % at 9.99 µM. AID 651658. hit rate 1.5% among 340,000. recombinant FGF22 thermal shift, SYPRO orange fluorescence; percent of sucrose octasulfate shift, DMSO zero;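 active = mean Tm shift, scaled 0 neutral to 100 positive control, at about 1.3% or above, every replicate too, limit read from the data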
Each line names hits and unclear results; the compound was inactive in the other large screens; [ ] = dose if it differs, or a comment.

COc1cccc(N2CCN(C(=O)c3ccc(CS(=O)c4ccc(Cl)cc4)o3)CC2)c1 (configuration not stated)	F508del corr 8.4 (no result: E-sel inducer)
Cc1c(-c2ccnc3cc(C(=O)O)nn23)cnn1C	none (no result: E-sel inducer)
COc1ccc(CC(=O)OC(C)CN2CCCCC2)cc1 (configuration not stated)	FGF22 binding 43 (no result: E-sel inducer)
C=CCn1c(SCC(=O)Nc2nc(C)cs2)nnc1C(NC(=O)c1ccccc1)C(C)C (configuration not stated)	Env fusion inh 112 (no result: S100A4 MyoIIA, F508del corr, E-sel inducer, FGF22 binding)
CCC(=O)N(C)C[C@H]1Oc2cc(-c3cccc(F)c3)ccc2S(=O)(=O)N([C@H](C)CO)C[C@H]1C	none
O=[N+]([O-])c1cc(C(F)(F)F)ccc1N1CCN(CCO)CC1	FGF22 binding 43
COc1ccc(S(=O)(=O)Nc2ccccc2OC)cc1N=Nc1c(O)[nH]c(=S)[nH]c1=O	none
O=C(c1ccccc1)c1ccccc1	none (no result: Env fusion inh, F508del corr, E-sel inducer)
C[C@@H]1CN([C@@H](C)CO)S(=O)(=O)c2ccc(-c3cncnc3)cc2O[C@H]1CN(C)CC1CC1	none
Cc1onc(-c2ccccc2)c1C(=O)Nc1sc2c(c1C(N)=O)CCC2	none (no result: S100A4 MyoIIA, F508del corr, FGF22 binding)
Cc1cc(Br)cc(/C=N/NC(=O)c2ccc3c(c2)OCO3)c1O	F508del corr 9.3
O=C(C[C@H]1C/C=C\C[C@@H](Cc2ccc(F)cc2)C(=O)O[C@H](c2ccccc2)CNC1=O)NCCO	none
CNC[C@@H](Cc1ccccc1)NC[C@@H](CC1CCCCC1)NCCCc1ccccc1	Env fusion inh 103
C[C@H]1CN([C@@H](C)CO)C(=O)c2ccccc2-c2ccccc2CO[C@H]1CN(C)S(=O)(=O)c1ccc(Cl)cc1	Env fusion inh 55[16.7 µM]
O=C(O)C1C=CC(C(=O)O)c2ccccc21 (configuration not stated)	FGF22 binding 44
CCC(=O)N1CC2(C1)[C@@H](c1ccccc1)[C@@H](CO)N2CCC(F)(F)F	none (no result: Env fusion inh)
COc1cc(Cl)c(CC(=O)c2c[nH]c3ccccc23)cc1OC	none
Cc1cc(C(=O)Nc2cccc3c2O[C@H](CN(C)Cc2ccc(C(=O)O)cc2)[C@H](C)CN([C@H](C)CO)C3=O)n(C)n1	none (no result: Env fusion inh)
O=C(Nc1ccc2c(c1)OCO2)N[C@H]1CC[C@H](CCNC(=O)C2CCCC2)O[C@H]1CO	Env fusion inh inconclusive
O=C(C[C@H]1C[C@@H]2c3cc(NC(=O)CC4CC4)ccc3O[C@@H]2[C@@H](CO)O1)NCC(F)(F)F	none
O=C(NCC[C@@H]1CC[C@H](NS(=O)(=O)c2ccccc2)[C@H](CO)O1)c1ccccc1F	none
Cc1ccc(C(=O)Nc2ccc(NC(=O)c3cccs3)cc2)cc1[N+](=O)[O-]	none (no result: E-sel inducer)
O=C(O)C1Cn2c(nc3c(c2=O)C2(CCCC2)Cc2ccccc2-3)S1 (configuration not stated)	FGF22 binding 43.4 (no result: E-sel inducer)
Cc1cccc2cc3c(N)c(C#N)sc3nc12	Env fusion inh 91 (no result: S100A4 MyoIIA, F508del corr, E-sel inducer, FGF22 binding)
COc1cccc(-c2ccc3n(c2=O)C[C@H]2[C@H](CO)[C@@H](C(=O)NCC4CC4)N(C)[C@@H]32)c1	none (no result: Env fusion inh, S100A4 MyoIIA)
CCOC(=O)c1c(NC(=O)C(=O)N/N=C/c2ccccc2OC)sc2c1CCCCC2	none (no result: S100A4 MyoIIA, F508del corr, E-sel inducer, FGF22 binding)
Cc1cccc(OCC(=O)NCC(=O)N/N=C/c2ccccc2)c1	FGF22 binding 42.9 (no result: E-sel inducer)
CNC(=O)C[C@@H]1CC[C@H]2[C@@H](COC[C@H](O)CN2Cc2ccc(C(F)(F)F)cc2)O1	none (no result: Env fusion inh)
C[C@H](CO)N1C[C@H](C)[C@H](CN(C)C(=O)Nc2cccc3ccccc23)OCCCC[C@H](C)Oc2ccc(NS(=O)(=O)c3ccc(Cl)cc3)cc2C1=O	none (no result: E-sel inducer)
Cc1ccc(C(=O)C2C(c3ccc(-c4ccccc4[N+](=O)[O-])o3)NC(=O)NC2(O)C(F)(F)F)cc1 (configuration not stated)	none (no result: Env fusion inh, F508del corr, E-sel inducer, FGF22 binding)
CS/C(=N\S(=O)(=O)c1cccs1)Nc1ccc(F)c(Cl)c1	FGF22 binding 1.3 (no result: F508del corr, E-sel inducer)
COC(=O)c1c(C)[nH]c(C(=O)CC#N)c1C	FGF22 binding 43 (no result: E-sel inducer)
CCOc1ccc(CN2CCN(CCCn3cccn3)CC2CCO)cc1 (configuration not stated)	E-sel inducer inconclusive
COCCNC(=O)C[C@H]1C[C@@H]2c3cc(NC(=O)Nc4ccccc4F)ccc3O[C@@H]2[C@H](CO)O1	none (no result: S100A4 MyoIIA)
O=C(/C=C/c1ccc(Cl)c([N+](=O)[O-])c1)Nc1cccc(NC(=O)c2ccco2)c1	FGF22 binding 44.9 (no result: E-sel inducer)
C[C@H](CO)N1C[C@H](C)[C@H](CN(C)Cc2ccccc2)OCCCC[C@H](C)Oc2ccc(NC(=O)C3CCCCC3)cc2C1=O	none
O=C(CNC(=O)c1ccc(N2C(=O)c3ccccc3C2=O)cc1)OCC(=O)c1ccc(Cl)cc1	none (no result: E-sel inducer)
NC(=S)N/N=C/c1cc([N+](=O)[O-])ccc1Cl	none
OCCC1CN(Cc2nc3c(s2)CCCC3)CCN1Cc1ccccc1 (configuration not stated)	none
Cn1cc(CN2CCN(CCc3ccccc3)C(CCO)C2)cn1 (configuration not stated)	FGF22 binding 43.8 (no result: E-sel inducer)
Cc1ccc(S(=O)(=O)N(C)C(=O)NC(=O)NS(=O)(=O)c2ccccc2)cc1	FGF22 binding 44 (no result: E-sel inducer)
Cc1ccc(S(=O)(=O)N(C)C[C@@H]2OCCCC[C@H](C)Oc3ccc(NC(=O)CCC(F)(F)F)cc3C(=O)N([C@@H](C)CO)C[C@@H]2C)cc1	none (no result: E-sel inducer, FGF22 binding)
Cc1ccc(S(=O)(=O)N(C)C[C@H]2Oc3ncc(Br)cc3C(=O)N([C@@H](C)CO)C[C@@H]2C)cc1	Env fusion inh 77.4[16.7 µM]
C[C@@H]1CN([C@H](C)CO)C(=O)c2cc(NC(=O)c3ccccc3)ccc2O[C@@H](C)CCCCO[C@@H]1CN(C)C(=O)c1ccncc1	none
Cc1ccc(S(=O)(=O)Nc2ccccc2C(C(=O)OC(C)(C)C)C(=O)OC(C)(C)C)cc1	Env fusion inh 57.4
Cc1ccc(S(=O)(=O)N(C)C[C@H]2OCCCC[C@@H](C)Oc3ccc(NS(=O)(=O)c4ccc(Cl)cc4)cc3C(=O)N([C@@H](C)CO)C[C@H]2C)cc1	none
O=S(=O)(O)c1ccc(NN=Cc2ccccc2O)cc1	FGF22 binding 44
O=C(O)CCCc1ccc2c(c1)CCc1ccccc1-2	Env fusion inh 62.7 (no result: E-sel inducer)
CCCCNc1nc2c(c(=O)[nH]c(=O)n2C)n1CCCc1ccccc1	FGF22 binding 43
COc1ccc(Cn2c(C)nc([N+](=O)[O-])c2SCC(=O)O)cc1[N+](=O)[O-]	none (no result: E-sel inducer)
C[C@@H]1CCCCO[C@H](CN(C)C(=O)Nc2ccc(F)cc2)[C@H](C)CN([C@@H](C)CO)C(=O)c2cc(NC(=O)Nc3ccc(C(F)(F)F)cc3)ccc2O1	FGF22 binding 1.3
O=C(C[C@H]1C[C@@H]2c3cc(NS(=O)(=O)c4ccc(F)cc4)ccc3O[C@@H]2[C@@H](CO)O1)NCc1ccc(-c2ccccc2)cc1	Env fusion inh 71[16.7 µM] (no result: FGF22 binding)
Cc1ccc(C)c2[nH]c(=O)c(CN(Cc3ccco3)C(=S)NCC3CCCO3)cc12 (configuration not stated)	FGF22 binding 43 (no result: E-sel inducer)
CCOC(=O)C1(CC2CC2)CCN(Cc2cn(C)c3ccccc23)CC1	FGF22 binding 44.0 (no result: E-sel inducer)
CCCCCCCCCC[n+]1cccc(C(=O)N(CC)CC)c1	none (no result: E-sel inducer)
CCCNC(=O)N[C@@H]1CC[C@H](CC(=O)NC2CCC2)O[C@@H]1CO	none
O=C1CCCN1CCc1cccc2ccccc12	FGF22 binding 43.4
COc1ccc2c(c1)OC[C@H]1[C@H]2N2C(=O)CN(Cc3ccc(Cl)cc3)C(=O)[C@@]2(C)[C@H]1c1ccccc1	Env fusion inh 73
C[C@@H]1CCCCO[C@H](CN(C)S(=O)(=O)c2ccc(Cl)cc2)[C@@H](C)CN([C@@H](C)CO)C(=O)c2cc(NS(=O)(=O)c3ccc(F)cc3)ccc2O1	S100A4 MyoIIA 120
Cc1ccc(S(=O)(=O)N(C)C[C@@H]2Oc3ccc(NS(=O)(=O)c4c(C)noc4C)cc3CC(=O)N([C@H](C)CO)C[C@@H]2C)cc1	Env fusion inh 62[16.7 µM]
